Compounds with a hit are over-represented: about 1.6% of the library has one in this group of screens.
procasp3 activ – activates human procaspase-3; P42574; recombinant procaspase-3 D3A, Ac-DEVD-pNA absorbance 405 nm; activation, % at 8.5 µM; 0.11% of 330,000 active; AID 463141;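 active = activation above the mean of all tested compounds plus 3 SD, cut at about 21% in these data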;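 note: 0% = DMSO alone and 100% = DMSO wells spiked with extra 5 µM PC-3 D3A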
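Assay system: Procaspase-3 D3A mutant, all three cleavage aspartates alanine. Buffer or medium: Zinc-free HEPES saline buffer with Triton X-100. Times: 1 h compound preincubation, 2 h substrate hydrolysis at 25 °C. Measured by: 405 nm absorbance of p-nitroaniline, reads at 0 and 120 min. Read-out basis: percent activation relative to control range. Replicates: singlicate.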
Neddylation inh – inhibitors of human cullin neddylation | P61081+Q13564 | TR-FRET cullin neddylation, biochemical | calls only at 25 µM | 0.58% of 360,000 active; in the data active = inhibition above about 36%
proCasp7 act – counter-screen for procaspase-3 activators: activators of human procaspase-7; recombinant procaspase-7, Ac-DEVD-pNA absorbance 405 nm; D23A/D198A/D206A triple mutant, cannot self-cleave; scale: DMSO 0, 5 µM enzyme 100; activation, % at 8.5 µM; 0.093% of 330,000 active; AID 463210;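 active = percent activation above the screen-wide mean plus 3 SD, cut at about 25% in these data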
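Material: Procaspase-7 triple mutant (PC-7 D3A) | Quantity: 2 µM procaspase-7 mutant as dispensed | Reagent: DEVD-pNA substrate | Times: 1 h preincubation, 2 h reaction | Technique: 405 nm absorbance of p-nitroaniline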
proKLK7 act – proKLK7 (human) activation, primary screen. purified proKLK7, EDANS-DABCYL substrate fluorescence; 100% is mature enzyme control, 0% vehicle. 0.9% of 370,000 active. P49862. activation, % at 7 µM;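 active = activation above the mean of all tested compounds plus 3 SD, computed per campaign excluding outliers beyond control limits, cut at about 13% in these data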
Neddyl conf – cullin neddylation inhibition, confirmation | shares compounds with Neddylation inh | 13% of 1,800 active | calls only at 25 µM | TR-FRET cullin neddylation biochemical assay; in the data active = inhibition above about 40%;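 note: neddylation substrate is the cullin 1 ring ligase complex with SKP2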
* hit, by the source's call; i = inactive; · = not tested or not shown; + = active, no number.

SMILES | procasp3 activ | Neddylation inh | proCasp7 act | proKLK7 act | Neddyl conf
CCN(CC)c1cc(C)c2cc(NC(=O)CNC(C)=O)ccc2n1 | -3.1 | + | 8.4 | -15.8 | +
COc1ccc(C2Nc3ccccc3C(=O)N2Cc2ccccc2)cc1OC (stereo not given) | -2.9 | i | 2.4 | -1.0 | ·
COc1ccc(-c2nc3ccc(C(=O)NCCCN4CCOCC4)cc3nc2-c2ccc(OC)cc2)cc1 | -9.4 | + | -14.4 | -37.7 | i
Cc1nc2ccc(S(=O)(=O)NCC(=O)NCc3cccs3)cc2s1 | · | · | · | -0.5 | ·
CSc1nnc(-c2ccccc2SC)o1 | 3.3 | i | 3.7 | -0.2 | ·
C=CCCC(=O)N1CCC(C(=O)NCC2COc3ccccc3O2)CC1 (stereo not given) | · | · | · | 0.7 | ·
CCOC(=O)C1CCN(S(=O)(=O)c2cccc(-c3cn4cc(C)ccc4n3)c2)CC1 | -7.7 | i | 2.0 | -1.8 | ·
Cc1nc(-c2cccc3ccccc23)ccc1C(=O)O | 4.9 | + | 2.6 | 0.9 | i
Cc1cc(Nc2nc3c(c(=O)n(C)c(=O)n3C)n2C)n(-c2ccc(Cl)cc2)n1 | 1.6 | + | 2.7 | 3.3 | i
O=C(OCc1cc(=O)n2ccsc2n1)c1ccccc1NCCO | 0.8 | + | 12.2 | 5.6 | ·
CC(C)NC(=O)C1(C)CCCN1C(=O)c1cc(C#N)cs1 (stereo not given) | · | i | · | -0.6 | ·
Cc1c(OC(C)C(=O)NCc2ccccn2)ccc2c3c(c(=O)oc12)CCC3 (stereo not given) | 3.3 | + | 3.1 | -29.2 | +
CC1(C)Oc2cc3oc(-c4cc(O)cc(O)c4)cc3cc2CC1O (stereo not given) | 2.3 | + | 2.2 | -3.1 | i
O=C(N/N=C/c1cnc(N2CCCCC2)s1)c1ccc(Cl)cc1 | -4.6 | + | -3.6 | 1.7 | +
CC(C)(C)c1ccc(OCC(=O)N/N=C/c2ccc(N3CCOCC3)cc2)cc1 | 3.1 | + | 6.3 | -2.8 | i
Cc1cc(=O)oc2cc(NC(=O)C(C)N3C(=O)C4CCCCC4C3=O)ccc12 (stereo not given) | 7.4 | + | 6.0 | 9.0 | ·
OCCCN=C1CCCc2c1[nH]c1ccc(Cl)cc21 | -0.9 | + | 4.3 | 2.6 | i
N=c1n(Cc2ccccc2)c2ccccc2n1CC(O)c1ccco1 (stereo not given) | 3.9 | + | 1.4 | -0.5 | i
COc1cccc(OC)c1-c1nnc(-c2cn(C)c3ccccc23)o1 | -3.1 | + | -6.8 | -1.4 | i
COc1ccc(C(=O)/C=C/c2ccccc2)c(OC)c1 | -3.2 | i | 6.7 | -0.2 | ·
Nn1c(SCC(=O)Nc2cccc3ccccc23)nnc1-c1n[nH]c2c1CCC2 | · | · | · | 0.6 | ·
CSc1ccc(/C=C(\NC(=O)c2ccc(C)cc2)C(=O)Nc2cccc(C)c2)cc1 | 9.2 | + | 9.7 | -0.5 | i
N#Cc1nc(-c2ccccc2)oc1N1CCN(C(=O)c2ccco2)CC1 | 8.5 | + | -1.5 | -0.6 | i
CC(C)C[C@@H]1NC(=O)[C@H]2C[C@@]3(C)c4ccccc4N[C@H]3N2C1=O | · | · | · | 0.0 | ·
O=C(NCC1CCCO1)c1ccc2c3n(nc2c1)-c1ccccc1CO3 (stereo not given) | 0.9 | + | 4.5 | 6.7 | i
SMILES | procasp3 activ | Neddylation inh | proCasp7 act | proKLK7 act | Neddyl conf
COc1ccc(CN2CCc3c([nH]c4ccccc34)C2)cc1Br | 1.9 | + | -3.9 | 0.7 | i
Cc1ccc(N(C(=O)c2snc(C(N)=O)c2N)C(C(=O)NCC2CCCO2)c2ccc3ncccc3c2)cc1 (stereo not given) | · | + | · | 0.3 | i
COc1ccc(Cn2c(N)c(C#N)c3nc4ccccc4nc32)cc1 | -7.5 | · | -22.0 | 7.4 | ·
CCCCOC(=O)C(C)c1c(C)[nH]c(=S)[nH]c1=O (stereo not given) | -2.4 | i | -0.7 | -0.6 | ·
O=C(Nc1cc2c3c(c1)C1CCCC1CN3CC1CCCC21)c1ccccc1 (stereo not given) | 0.7 | + | 2.3 | 8.9 | i
COc1ccccc1-c1nnc2sc(-c3ccc(N(C)C)cc3)nn12 | -3.4 | · | -19.7 | -26.4 | ·
C=CCN1[C@H](CC(C)C)COc2cc(F)ccc2S1(=O)=O | · | · | · | -0.7 | ·
Cn1c(-c2sc3cc(C(F)(F)F)cnc3c2-c2ccccn2)n[nH]c1=S | -13.9 | i | -14.2 | 0.5 | ·

Screens as filed in PubChem BioAssay.
